pKi: −log10 of the molar value. Active and inactive are the calls of the source. The calls are words filed in the database; no cut-off is given here.
What was measured:
[1] = target: T1, GABA-A receptor; alpha-1/beta-2/gamma-2 (Homo sapiens) (UniProt P14867+P47870+P18507); assay: (§1) In vitro GABA-mediated chloride current in A293 cells expressing GABA-A benzodiazepine receptor alpha-1-beta-2-gamma-2 subunits at 5 uM; format: functional, cell-based; conditions: HEK293
[2] = target: T2, GABA-A receptor; anion channel (Rattus norvegicus) (UniProt O09028+P15431+P18506+P18508+P19969+P20236+P23574+P23576+P28471+P28473+P30191+P62813+P63079+P63138+Q91ZM7+Q9ES14); assay: Shift in [35S]TBPS binding to GABA-A Benzodiazepine receptor of rat brain membrane
Rattus norvegicus = assay: In vivo efficacy evaluated for ability to antagonize metrazole induced clonic convulsions in rat after ip injection; format: functional
[3] = target: GABA-A receptor; anion channel; assay: (§2) Displacement of [3H]flunitrazepam from GABA-A benzodiazepine receptor of rat cortical membranes; format: cell membranes, Membrane
Procedure, shortened: (§3)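 Rat membranes incubated 60 min at 4 °C with [3H]flunitrazepam, 50 µg membrane protein and graded test drug in 200 µL containing NaCl, 10 mM Hepes/Tris pH 7.4 and 1 mM MgCl2; bound ligand separated by rapid filtration on GF/B; mean affinity, SE ≤10% of mean.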

[4] = target: T1, GABA-A receptor; alpha-1/beta-2/gamma-2 (Homo sapiens); assay: as §1; format: functional, cell-based; conditions: HEK293; remark: listed apart in the source
[5] = target: T2, GABA-A receptor; anion channel (Rattus norvegicus); assay: as §2; format: cell membranes; set-up: concentration or dose not given beside the values; conditions: Membrane, concentration not given here; procedure, shortened: as §3
Mus musculus [6] = assay: In vivo acute electroshock physical dependence activity in mice; Not active.; format: functional, organism-based
Mus musculus [7] = organism: Mus musculus; assay: Ability to antagonize the muscle relaxation effect in mice caused by a benzodiazepine full agonist, triazolam.; format: functional
Procedure, shortened: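 Muscle relaxation induced by triazolam; test compound and triazolam given separately, traction scored 30 min after dosing; ED50 for blocking the relaxant effect.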

Mus musculus [8] = assay: In vivo efficacy is evaluated by percent control of cerebellar GMP levels in (drug+stress) treated mice/mice under stress; format: functional; set-up: concentration or dose not given beside the values
Procedure, shortened: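 Male CF-1 mice given drug orally in vehicle 122 before electric footshock stress, controls given vehicle (1 mL/100 g); killed 30 min after treatment; cerebellum homogenized in 1% perchloric acid, iced 30 min, boiled 5 min, spun 17000g 20 min; supernatant cGMP by radioimmunoassay, expressed as % of stress control.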

SMILES	Change in Cl- current [1]	Shift [2]	ED50 (Rattus norvegicus) [mg/kg]	pKi [3]	Change in Cl- current [4]	inhibition [5] [%]	Acute electroshock activity (Mus musculus [6])	ED50 (Mus musculus [7]) [mg/kg]	Control (Mus musculus [8]) [%]
C[C@@H]1CN(C(=O)N2Cc3c(C(=O)OC(C)(C)C)ncn3-c3ccc(Cl)cc32)C[C@H](C)N1CC(F)(F)F	0.5	0.67	42	7.42	0	19	inactive	> 30	
C[C@@H]1CN(C(=O)N2Cc3c(C(=O)OC(C)(C)C)ncn3-c3ccc(C(F)(F)F)cc32)C[C@@H](C)N1	0.7	0.68	4.4	7.43	0.8	24		> 30	92
CC(C)(C)OC(=O)c1ncn2c1CN(C(=O)N1CCN(CC(F)(F)F)CC1)c1cc(Cl)ccc1-2	0.8	0.81	> 50	7.96	1	10	inactive	> 30	
CC(C)(C)OC(=O)c1ncn2c1CN(C(=O)N1CC3CCC(C1)N3)c1cc(Cl)ccc1-2	0.73	0.2	> 50	8.26	0.2				
CC(C)(C)OC(=O)c1ncn2c1CN(C(=O)N1CCN(C3CC3)CC1)c1cc(Cl)ccc1-2	0.42	0.76	12.5	8.27	0.75	24	inactive	> 30	
Cc1cccc2c1N(C(=O)N1C[C@@H](C)N[C@@H](C)C1)Cc1c(C(=O)OC(C)(C)C)ncn1-2		0.54	> 50	6.60	0.22				
CN1C2CCC1CN(C(=O)N1Cc3c(C(=O)OC(C)(C)C)ncn3-c3ccc(Cl)cc31)C2	2.1	0.68	29.7	8.04	2	26		> 30	
C[C@@H]1CN(C(=O)N2Cc3c(C(=O)OC(C)(C)C)ncn3-c3ccccc32)C[C@H](C)N1C	0.5	-0.82	> 50	8.18	-0.1				
CC1CNCC(C)N1C(=O)N1Cc2c(C(=O)OC(C)(C)C)ncn2-c2ccc(F)cc21 (stereo not drawn)	0.72	0.02	10.5	8.46	0	69		> 30	100
CC1(C)CN(C(=O)N2Cc3c(C(=O)OC(C)(C)C)ncn3-c3ccc(Cl)cc32)CCN1	0.33	-0.01	> 50	8.52	0	13	inactive	> 30	
Cc1ccc2c(c1)N(C(=O)N1CCNCC1)Cc1c(C(=O)OC(C)(C)C)ncn1-2	0.55	0.3	21	7.83	0.4			> 30	
C[C@@H]1NCCN(C(=O)N2Cc3c(C(=O)OC(C)(C)C)ncn3-c3ccc(Cl)cc32)[C@H]1C	0.68	0.07	17.7	8.39	0.48	55		35	
C[C@@H]1CN(C(=O)N2Cc3c(C(=O)OC(C)(C)C)ncn3-c3ccccc32)C[C@H](C)N1	0.5	-0.018	> 50	8.52	0	82		> 30	94
C[C@@H]1CN(C(=O)N2Cc3c(C(=O)OC(C)(C)C)ncn3-c3ccc(C(F)(F)F)cc32)CCN1	1	0.6	8.9	7.63	1	30		> 30	88
C[C@@H]1CN(C(=O)N2Cc3c(C(=O)OC(C)(C)C)ncn3-c3ccc(Cl)cc32)C[C@@H](C)N1	0.5	0.56	1.3	8.29	0.05	62		> 30	
CC(C)(C)OC(=O)c1ncn2c1CN(C(=O)N1CC3CC1CN3)c1cc(Cl)ccc1-2 (stereo not drawn)	0.3	0.33	> 50	7.52	0.5	4	inactive		

SMILES	Change in Cl- current [1]	Shift [2]	ED50 (Rattus norvegicus) [mg/kg]	pKi [3]	Change in Cl- current [4]	inhibition [5] [%]	Acute electroshock activity (Mus musculus [6])	ED50 (Mus musculus [7]) [mg/kg]	Control (Mus musculus [8]) [%]
CC1CN(C(=O)N2Cc3c(C(=O)OC(C)(C)C)ncn3-c3ccc(Cl)cc32)C(C)CN1.O=C(O)CC(=O)O (stereo not drawn)	0.3	0.41	17.6	8.11	-0.05	71		> 30	
C[C@@H]1CN(C(=O)N2Cc3c(C(=O)OC(C)(C)C)ncn3-c3ccc(F)cc32)C[C@H](C)N1C	1	0.44	35.3	8.57	-0.1	29		21.8	77
CC1CN(C)CC(C)N1C(=O)N1Cc2c(C(=O)OC(C)(C)C)ncn2-c2ccc(F)cc21 (stereo not drawn)		0.63	8.8	7.88	0.75	68		> 30	82
CN1CCN(C(=O)N2Cc3c(C(=O)OC(C)(C)C)ncn3-c3ccc(Cl)cc32)CC1(C)C	1.1	0.21	35.3	8.36	0.5	11	inactive	> 30	
Cc1ccc2c(c1)N(C(=O)N1C[C@@H](C)N[C@H](C)C1)Cc1c(C(=O)OC(C)(C)C)ncn1-2	0.7	0.1	6.3	8.29	0.05	22			49
CN1CC2CC1CN2C(=O)N1Cc2c(C(=O)OC(C)(C)C)ncn2-c2ccc(Cl)cc21 (stereo not drawn)	1.6	0.68	7.4	8.31	1	11		> 30	
CC(C)(C)OC(=O)c1ncn2c1CN(C(=O)N1CCNCC1)c1ccccc1-2.Cl	0.35	0.04	> 50	8.39					
CC1CN(C(=O)N2Cc3c(C(=O)OC(C)(C)C)ncn3-c3ccc(Cl)cc32)CC(C)N1 (stereo not drawn)	0.6	0.41	10.5	8.63	0.8	63		17.3	
CN(C)C(=O)N1Cc2c(C(=O)OC(C)(C)C)ncn2-c2ccccc21		0.15	> 50	8.28	0.09				
C[C@@H]1CN(C(=O)N2Cc3c(C(=O)OC(C)(C)C)ncn3-c3ccc(Cl)cc32)CCN1	0.6	0.01	3.7	8.22	0	75		27.5	57
CC(C)(C)OC(=O)c1ncn2c1CN(C(=O)N1CCNCC1)c1cc(Cl)ccc1-2	0.4	-0.02	> 50	8.40	0				
Cc1ccc2c(c1)N(C(=O)N1CCN[C@H](C)C1)Cc1c(C(=O)OC(C)(C)C)ncn1-2	0.8	0.19	2.7	8.26	0.1	51		17.3	59
Cc1cccc2c1N(C(=O)N1C[C@@H](C)N(C)[C@@H](C)C1)Cc1c(C(=O)OC(C)(C)C)ncn1-2		0.48	> 50	6.33	0.33				
C[C@@H]1CN(C(=O)N2Cc3c(C(=O)OC(C)(C)C)ncn3-c3ccc(Cl)cc32)C[C@H](C)N1S(C)(=O)=O.ClCCl		0.76	> 50	8.38	0.9	8	inactive	> 30	
C[C@@H]1CN(C(=O)N2Cc3c(C(=O)OC(C)(C)C)ncn3-c3ccc(F)cc32)C[C@H](C)N1	0.5	-0.14	35.3	8.98	0	95		> 30	74
C[C@@H]1CN(C(=O)N2Cc3c(C(=O)OC(C)(C)C)ncn3-c3cccc(Cl)c32)C[C@H](C)N1		0.05	> 50	7.55	0.29	44		> 30	95

Reference: ChEMBL document CHEMBL1132620, “Piperazine imidazo[1,5-a]quinoxaline ureas as high-affinity GABAA ligands of dual functionality” (J Med Chem, 1999)
